{
  "source": "ChEMBL document CHEMBL4020830",
  "about": "“Design, Synthesis, and Evaluation of a Novel Series of Indole Sulfonamide Peroxisome Proliferator Activated Receptor (PPAR) α/γ/δ Triple Activators: Discovery of Lanifibranor, a New Antifibrotic Clinical Candidate” (J Med Chem, 2018)",
  "key": {"Mus musculus": {"test_system": "Mus musculus", "test": "Antidiabetic activity in C57BL/Ks mouse model of diabetic dyslipidemia assessed as decrease in plasma glucose level at 30 mg/kg, po qd administered via gavage for 10 days measured 4 hrs post last dose", "format": "functional, organism-based", "how_it_was_run": "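Homozygous male C57BL/Ks-db (db/db) mice were gavaged once daily at 10 or 30 mg/kg, for 5 or 10 days. Retro-orbital blood was drawn before treatment and 4 h after the last gavage. Glucose and triglycerides were measured in serum. Results are expressed as % variation on the final day versus the control group. Analysis was one-way ANOVA with Dunnett's test.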"}, "[1]": {"biological_target": "T1, Peroxisome proliferator-activated receptor gamma (Homo sapiens, UniProt P37231)", "T1 sequence (P37231 whole entry)": "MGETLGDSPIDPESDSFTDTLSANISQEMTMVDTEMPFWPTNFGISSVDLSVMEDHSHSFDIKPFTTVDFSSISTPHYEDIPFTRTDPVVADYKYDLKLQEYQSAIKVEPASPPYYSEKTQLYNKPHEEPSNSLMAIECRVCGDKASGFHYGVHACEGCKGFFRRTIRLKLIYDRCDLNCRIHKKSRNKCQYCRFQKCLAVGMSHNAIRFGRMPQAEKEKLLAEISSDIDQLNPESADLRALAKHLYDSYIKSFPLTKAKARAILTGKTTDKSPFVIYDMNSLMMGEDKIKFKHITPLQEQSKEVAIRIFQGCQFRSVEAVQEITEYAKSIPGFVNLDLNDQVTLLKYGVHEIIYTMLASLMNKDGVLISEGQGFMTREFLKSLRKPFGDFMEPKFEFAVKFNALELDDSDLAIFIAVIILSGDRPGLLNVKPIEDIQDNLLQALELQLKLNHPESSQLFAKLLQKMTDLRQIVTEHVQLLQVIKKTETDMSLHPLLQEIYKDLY", "test": "Transactivation of recombinant GST-tagged PPARgamma (unknown origin) expressed in Escherichia coli assessed as N-terminal biotin-labeled LCOR (39 to 63 residues) co-activator recruitment by TR-FRET assay"}, "Rattus norvegicus": {"test_system": "Rattus norvegicus", "test": "Toxicity in Sprague-Dawley rat assessed as reduction in hematocrit level at 100 to 1000 mg/kg for 4 weeks", "format": "organism-based", "details": "in vivo, 672 h", "how_it_was_run": "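Sprague-Dawley rats were treated at 100 and 1000 mg/kg. Hematocrit and plasma volume were measured after 4 weeks and heart weight after 6 weeks. Analysis was one-way ANOVA with Dunnett's test versus control.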"}, "[2]": {"biological_target": "T2, Peroxisome proliferator-activated receptor delta (Mus musculus) (UniProt P35396)", "T2 sequence (whole entry)": "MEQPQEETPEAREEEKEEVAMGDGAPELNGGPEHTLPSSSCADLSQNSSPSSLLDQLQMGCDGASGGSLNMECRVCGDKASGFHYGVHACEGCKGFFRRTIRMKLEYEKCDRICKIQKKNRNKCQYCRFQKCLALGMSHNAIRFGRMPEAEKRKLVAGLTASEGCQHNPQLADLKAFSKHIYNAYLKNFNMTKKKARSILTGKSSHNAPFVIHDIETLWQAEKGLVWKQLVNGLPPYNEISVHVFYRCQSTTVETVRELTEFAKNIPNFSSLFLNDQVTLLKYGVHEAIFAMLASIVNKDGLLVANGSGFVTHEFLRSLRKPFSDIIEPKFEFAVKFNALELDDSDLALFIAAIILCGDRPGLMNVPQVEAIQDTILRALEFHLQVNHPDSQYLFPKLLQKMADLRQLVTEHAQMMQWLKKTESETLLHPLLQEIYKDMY", "test": "Transactivation of mouse GAL4-fused PPARdelta LBD expressed in African green monkey COS7 cells co-expressing 5Gal4 pGL3 TK Luc after overnight incubation by luciferase reporter gene assay relative to GW501516", "format": "cell-based", "how_it_was_run": "(§1)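 Cell-based Gal-4 transactivation assay in COS-7 cells transfected with PPARα, PPARδ or PPARγ ligand-binding domain. EC50 and Emax were derived, with Emax as maximum activation in percent of control. EC50s are means of at least two independent experiments performed in triplicate.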"}, "[3]": {"biological_target": "T3, Peroxisome proliferator-activated receptor alpha (Mus musculus, UniProt P23204)", "T3 sequence (P23204 whole entry)": "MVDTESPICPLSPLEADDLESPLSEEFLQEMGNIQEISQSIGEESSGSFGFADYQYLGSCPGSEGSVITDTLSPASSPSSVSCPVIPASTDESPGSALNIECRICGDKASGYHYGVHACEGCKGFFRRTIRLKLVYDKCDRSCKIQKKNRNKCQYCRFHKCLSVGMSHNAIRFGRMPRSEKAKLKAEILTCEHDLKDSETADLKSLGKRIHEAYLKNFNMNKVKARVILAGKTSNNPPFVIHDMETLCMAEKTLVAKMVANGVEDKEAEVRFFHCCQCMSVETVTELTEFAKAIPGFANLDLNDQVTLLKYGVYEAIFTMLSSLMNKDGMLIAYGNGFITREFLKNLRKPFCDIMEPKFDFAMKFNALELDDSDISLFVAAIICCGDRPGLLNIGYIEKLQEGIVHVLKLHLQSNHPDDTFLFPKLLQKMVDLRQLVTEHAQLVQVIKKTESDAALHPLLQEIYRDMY", "test": "Transactivation of mouse GAL4-fused PPARalpha LBD expressed in African green monkey COS7 cells co-expressing 5Gal4 pGL3 TK Luc after overnight incubation by luciferase reporter gene assay", "format": "cell-based", "how_it_was_run": "as §1"}, "[4]": {"biological_target": "T1, Peroxisome proliferator-activated receptor gamma"}, "[5]": {"biological_target": "T4, Peroxisome proliferator-activated receptor delta (Mus musculus, UniProt P35396)", "T4 sequence (P35396 whole entry)": "T2 sequence (whole entry)", "test": "Transactivation of mouse GAL4-fused PPARdelta LBD expressed in African green monkey COS7 cells co-expressing 5Gal4 pGL3 TK Luc after overnight incubation by luciferase reporter gene assay", "format": "cell-based"}, "[6]": {"biological_target": "T1, Peroxisome proliferator-activated receptor gamma", "remark": "listed apart in the source"}},
  "note": "pEC50: −log10 of the molar value. Activity calls are given as the source filed them. The calls are words filed in the database; no cut-off is given here.",
  "data": [
    {"smiles": "O=C(O)CCc1cc2cc(Cl)ccc2n1S(=O)(=O)c1ccccc1", "values": [
      {"measurement": "Activity", "setting": "Mus musculus", "result": "Active"}
    ]},
    {"smiles": "O=C(O)CCCc1cc2cc(Cl)ccc2n1S(=O)(=O)c1ccc2ncsc2c1", "note": "[LANIFIBRANOR]", "values": [
      {"measurement": "pEC50", "setting": "[1]", "result": 6.14},
      {"measurement": "Activity", "setting": "Rattus norvegicus", "result": "Non-Toxic"},
      {"measurement": "Emax", "setting": "[2]", "result": 131, "unit": "%"},
      {"measurement": "pEC50", "setting": "[3]", "result": 6.44},
      {"measurement": "pEC50", "setting": "[4]", "result": 5.49},
      {"measurement": "pEC50", "setting": "[5]", "result": 5.81},
      {"measurement": "pEC50", "setting": "[6]", "result": 5.94}
    ]}
  ]
}
